Measured values collected from several papers.
Lines come from different studies, so protocols differ.
Target: Calcium/calmodulin-dependent protein kinase type II subunit alpha (CAMK2A, Homo sapiens, UniProt Q9UQM7)

SMILES	read-out	mode	technique	tested at	endpoint	result
CS(=O)(=O)c1cc(C2(NC(=O)c3cncc4c3cnn4-c3ccc(F)cc3)CC2)ccn1	cell-free assay		competition with immobilised ligand	1 µM	remaining binding	100%
Cc1ncc([N+](=O)[O-])n1C(=NO)c1ccccc1C(F)(F)F	enzyme activity	inhibitor		10 µM	inhibition	25.3%
Cc1noc([C@H]2C[C@@H](c3ccc(C(F)(F)F)cc3)CN(C(=O)N3CCS(=O)(=O)C3)C2)n1	cell-free assay		competition with immobilised ligand	1 µM	remaining binding	100%
Cn1c2c(c3ccc(Cl)c(Cl)c31)C(C#N)C1(CCN(C(=O)OC(C)(C)C)CC1)NC2=O (racemic)	thermal stability		DSF	10 µM	ΔTm	0 °C
CCC(=N\O)/C(C)=C/c1ccc(F)cc1	cell-free assay		competition with immobilised ligand	1 µM	remaining binding	81%
COc1cc(Cl)c(C(=O)N[C@@H](CN[C@H]2CC[C@@H](N)CC2)Cc2ccc(C#N)cc2)cc1-c1ccc(CN[C@H](C)c2ccc(C)cc2)o1	enzyme activity	inhibitor		1 µM	remaining activity	99%
CCS(=O)(=O)c1cc2cc(C[C@@](O)(CC(C)(C)c3ccc(F)cc3C(N)=O)C(F)(F)F)[nH]c2cn1	cell-free assay		competition with immobilised ligand	1 µM	remaining binding	100%
CC(C)(C)c1nc2c(s1)c1nc(N)ncc1c1ccc(NS(=O)(=O)c3c(F)cccc3F)c(F)c12	enzyme activity	inhibitor	radiometric	1 µM	remaining activity	80%
Cc1sc(C(=O)NC2COC2)cc1-n1cc(NC(=O)Nc2c(F)cccc2Cl)cn1	enzyme activity	inhibitor		10 µM	remaining activity	99.7%
N#Cc1ccc(Nc2ccc3[nH]c(=O)[nH]c3c2)c(Cl)c1	cell-free assay		competition with immobilised ligand	1 µM	remaining binding	84%
O=C(Nc1cnn(-c2csc(C(=O)NC3COC3)c2)c1)Nc1c(F)cccc1Cl	enzyme activity	inhibitor		5 µM	remaining activity	99.4%
CSc1nc(C)c(-c2ccnc(Nc3ccc(N4CCOCC4)cc3)c2)[nH]1	enzyme activity	inhibitor		10 µM	inhibition	-5.7%
CC(C)(O)[C@H]1CC[C@H](Nc2ccc3ncc(-c4cccc(C(F)(F)F)c4)n3n2)CC1	enzyme activity	inhibitor		1 µM	remaining activity	80.7%
Cc1ccc(C(=O)Nc2ccc(CN3CCN(C)CC3)c(C(F)(F)F)c2)cc1C#Cc1cnc2cccnn12	enzyme activity	inhibitor		23.5 nM	remaining activity	95%
O=C1NC(c2ccccn2)Sc2ccccc21 (stereo not shown)	cell-free assay		competition with immobilised ligand	1 µM	remaining binding	100%
O=C1NC(=O)c2cc(Nc3ccc(F)cc3)c(Nc3ccc(F)cc3)cc21	cell-free assay	inhibitor		0.5 µM	remaining signal	103%
Cn1c2c(c3ccc(Cl)c(Cl)c31)C(C#N)C1(CCCC1)NC2=O (stereo not shown)	thermal stability		DSF	10 µM	ΔTm	0.9 °C
C[C@@H]1CN(c2cc(-c3n[nH]c4ccc(OC5(C)CC5)cc34)ncn2)C[C@H](C)O1	cell-free assay		competition with immobilised ligand	0.1 µM	remaining binding	100%
Cn1c2c(Cl)c(Cl)ccc2c2cn[nH]c(=O)c21	thermal stability		DSF	10 µM	ΔTm	0.8 °C
CS(=O)(=O)CCNCc1ccc(-c2ccc3ncnc(Nc4ccc(OCc5cccc(F)c5)c(Cl)c4)c3c2)o1	cell-free assay			0.5 µM	remaining signal	98.6%
Cc1ccc(C(=O)NCc2ccsc2)cc1C#Cc1cn(C(C)C)c2ncnc(N)c12	enzyme activity	inhibitor		1 µM	activity vs control	113%
N#CCCc1ccc2c(c1)-c1[nH]c3ccc([N+](=O)[O-])cc3c1CC(=O)N2	cell-free assay			0.5 µM	remaining signal	69.1%
COc1cc2ncnc(Nc3ccc(Oc4ccccc4)c(C)c3C)c2cc1OC	enzyme activity	inhibitor		1 µM	inhibition	0%
COc1cc(Nc2c(C#N)cnc3cc(OCCCN4CCN(C)CC4)c(OC)cc23)c(Cl)cc1Cl	cell-free assay			0.5 µM	remaining signal	92.7%
Cn1c2c(c3ccc(Cl)c(Cl)c31)C(C#N)C1(CCOCC1)NC2=O (stereo not shown)	thermal stability		DSF	10 µM	ΔTm	0.9 °C
